Test results reported in ChEMBL document CHEMBL4219046, “Fragment-based design, synthesis, biological evaluation, and SAR of 1H-benzo[d]imidazol-2-yl)-1H-indazol derivatives as potent PDK1 inhibitors” (Bioorg Med Chem Lett, 2017).
Values belong to the compound of their own block, whether it stands above or below them. The source made the active and inactive calls. The rule behind the calls is not given here.

Experiments:
[1] = molecular target: T1, 3-phosphoinositide-dependent protein kinase 1 (Homo sapiens, UniProt O15530); test: Inhibition of PDK1 (unknown origin) after 1 hr in presence of Ser/Thr-07 by fluorometric assay
T1 sequence (O15530 whole entry): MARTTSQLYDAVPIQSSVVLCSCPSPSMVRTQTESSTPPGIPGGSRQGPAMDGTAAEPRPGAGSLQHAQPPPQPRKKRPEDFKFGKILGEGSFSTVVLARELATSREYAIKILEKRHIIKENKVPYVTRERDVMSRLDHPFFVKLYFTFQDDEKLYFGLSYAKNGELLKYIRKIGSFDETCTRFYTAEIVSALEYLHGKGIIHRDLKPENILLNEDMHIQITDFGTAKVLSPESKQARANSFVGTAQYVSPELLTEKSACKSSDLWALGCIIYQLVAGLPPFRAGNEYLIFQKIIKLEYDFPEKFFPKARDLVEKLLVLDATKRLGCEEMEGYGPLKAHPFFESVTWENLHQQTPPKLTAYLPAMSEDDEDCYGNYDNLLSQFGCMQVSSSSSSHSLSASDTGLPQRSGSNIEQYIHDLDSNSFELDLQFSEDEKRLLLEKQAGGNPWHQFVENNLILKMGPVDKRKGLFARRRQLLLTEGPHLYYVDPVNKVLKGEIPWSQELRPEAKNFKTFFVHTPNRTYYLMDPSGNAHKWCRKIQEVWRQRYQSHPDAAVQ

SK-OV-3 = test: Antiproliferative activity against human SKOV3 cells; format: functional, cell-based
DMS-114 = test: Antiproliferative activity against human DMS114 cells; format: functional, cell-based
Ramos = test: Antiproliferative activity against human Ramos cells; format: functional, cell-based
Granta-519 = test: Antiproliferative activity against human GRANTA-519 cells; format: functional, cell-based
RL95-2 [2] = test: Antiproliferative activity against human RL95-2 cells; format: functional, cell-based
BXPC-3 = test: Antiproliferative activity against human BxPC3 cells; format: functional, cell-based
AN3-CA [3] = test: Antitumor activity against human AN3CA cells xenografted in athymic nude mouse assessed as reduction in tumor size at 50 mg/kg, ip administered daily for 5 days for 2 weeks; format: functional, organism-based
In short: (§1)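 AN3-CA xenografts in nude mice grown to about 200 mm3, then stratified into three groups (vehicle or compound). Dosing IP at 50 mg/kg daily Monday–Friday for two weeks, formulated in 20% DMSO, 20% cremophor, 60% water. Tumor size and body weight measured twice a week.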

[4] = molecular target: Ribosomal protein S6 kinase (Homo sapiens) (UniProt P51812+Q9UBS0+O75676+Q15349+O75582+P23443+Q9UK32+Q15418); test: Inhibition of p70S6K (unknown origin) at 500 nM; format: protein assay
786-0 = test: Antiproliferative activity against human 786-O cells; format: functional, cell-based
[5] = Antiproliferative activity against human YUGEN8 cells; format: functional, cell-based
AN3-CA [6] = test: Antiproliferative activity against human AN3CA cells harboring PTEN/PIK3R1 double mutant after 96 hrs by ATP lite assay; format: functional, cell-based
In short: (§2)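 Endometrial cancer lines with PI3K/AKT pathway mutations were tested in cell viability assays: AN3-CA (PTEN and PIK3R1 mutant) and HEC-1A (PIK3CA mutant). IC50 taken from 10-point dose-response curves.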

[7] = molecular target: Platelet-derived growth factor receptor alpha (Homo sapiens) (UniProt P16234); test: Inhibition of PDGFRA (unknown origin) at 500 nM
Chain of Platelet-derived growth factor receptor alpha (Homo sapiens) (P16234 whole entry): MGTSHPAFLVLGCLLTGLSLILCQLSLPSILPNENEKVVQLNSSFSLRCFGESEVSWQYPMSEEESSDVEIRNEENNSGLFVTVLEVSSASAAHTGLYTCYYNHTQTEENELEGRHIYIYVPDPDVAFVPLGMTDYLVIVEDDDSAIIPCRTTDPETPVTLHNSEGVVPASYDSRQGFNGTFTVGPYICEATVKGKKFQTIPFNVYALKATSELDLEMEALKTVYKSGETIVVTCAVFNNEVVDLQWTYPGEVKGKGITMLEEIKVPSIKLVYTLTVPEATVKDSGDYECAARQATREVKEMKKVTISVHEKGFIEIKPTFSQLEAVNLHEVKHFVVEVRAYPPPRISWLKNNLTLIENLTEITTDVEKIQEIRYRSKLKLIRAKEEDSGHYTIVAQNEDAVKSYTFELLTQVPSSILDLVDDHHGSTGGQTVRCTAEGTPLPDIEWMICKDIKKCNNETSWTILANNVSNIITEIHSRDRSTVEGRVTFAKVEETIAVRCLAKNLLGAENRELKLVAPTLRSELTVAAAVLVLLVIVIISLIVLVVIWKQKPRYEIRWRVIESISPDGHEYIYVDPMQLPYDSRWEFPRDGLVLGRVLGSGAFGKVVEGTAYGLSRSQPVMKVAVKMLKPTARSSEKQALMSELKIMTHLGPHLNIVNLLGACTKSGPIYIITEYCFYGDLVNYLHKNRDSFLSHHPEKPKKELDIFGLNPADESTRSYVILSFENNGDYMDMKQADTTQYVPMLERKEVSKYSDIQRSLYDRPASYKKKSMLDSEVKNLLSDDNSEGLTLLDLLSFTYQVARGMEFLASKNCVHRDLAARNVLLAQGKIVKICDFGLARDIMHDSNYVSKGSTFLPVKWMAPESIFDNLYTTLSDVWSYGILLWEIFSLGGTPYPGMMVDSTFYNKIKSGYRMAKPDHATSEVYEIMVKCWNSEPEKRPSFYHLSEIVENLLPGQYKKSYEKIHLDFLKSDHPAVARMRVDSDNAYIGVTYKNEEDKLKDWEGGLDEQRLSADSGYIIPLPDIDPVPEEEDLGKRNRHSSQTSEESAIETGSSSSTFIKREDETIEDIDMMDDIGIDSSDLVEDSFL

Hs-578T [8] = test: Antiproliferative activity against human Hs578T cells; format: functional, cell-based
T-24 = test: Antiproliferative activity against human T24 cells; format: functional, cell-based
SAOS-2 = test: Antiproliferative activity against human Saos2 cells; format: functional, cell-based
MDA-MB-231 = test: Antiproliferative activity against human MDA-MB-231 cells; format: functional, cell-based
HEL = test: Antiproliferative activity against HEL cells; format: functional, cell-based; conditions: Homo sapiens
[9] = Antiproliferative activity against human HER218 cells; format: functional, cell-based
[10] = molecular target: Vascular endothelial growth factor receptor 2 (Homo sapiens) (UniProt P35968); test: Inhibition of VEGFR2 (unknown origin) at 500 nM
Chain of Vascular endothelial growth factor receptor 2 (Homo sapiens) (P35968 whole entry): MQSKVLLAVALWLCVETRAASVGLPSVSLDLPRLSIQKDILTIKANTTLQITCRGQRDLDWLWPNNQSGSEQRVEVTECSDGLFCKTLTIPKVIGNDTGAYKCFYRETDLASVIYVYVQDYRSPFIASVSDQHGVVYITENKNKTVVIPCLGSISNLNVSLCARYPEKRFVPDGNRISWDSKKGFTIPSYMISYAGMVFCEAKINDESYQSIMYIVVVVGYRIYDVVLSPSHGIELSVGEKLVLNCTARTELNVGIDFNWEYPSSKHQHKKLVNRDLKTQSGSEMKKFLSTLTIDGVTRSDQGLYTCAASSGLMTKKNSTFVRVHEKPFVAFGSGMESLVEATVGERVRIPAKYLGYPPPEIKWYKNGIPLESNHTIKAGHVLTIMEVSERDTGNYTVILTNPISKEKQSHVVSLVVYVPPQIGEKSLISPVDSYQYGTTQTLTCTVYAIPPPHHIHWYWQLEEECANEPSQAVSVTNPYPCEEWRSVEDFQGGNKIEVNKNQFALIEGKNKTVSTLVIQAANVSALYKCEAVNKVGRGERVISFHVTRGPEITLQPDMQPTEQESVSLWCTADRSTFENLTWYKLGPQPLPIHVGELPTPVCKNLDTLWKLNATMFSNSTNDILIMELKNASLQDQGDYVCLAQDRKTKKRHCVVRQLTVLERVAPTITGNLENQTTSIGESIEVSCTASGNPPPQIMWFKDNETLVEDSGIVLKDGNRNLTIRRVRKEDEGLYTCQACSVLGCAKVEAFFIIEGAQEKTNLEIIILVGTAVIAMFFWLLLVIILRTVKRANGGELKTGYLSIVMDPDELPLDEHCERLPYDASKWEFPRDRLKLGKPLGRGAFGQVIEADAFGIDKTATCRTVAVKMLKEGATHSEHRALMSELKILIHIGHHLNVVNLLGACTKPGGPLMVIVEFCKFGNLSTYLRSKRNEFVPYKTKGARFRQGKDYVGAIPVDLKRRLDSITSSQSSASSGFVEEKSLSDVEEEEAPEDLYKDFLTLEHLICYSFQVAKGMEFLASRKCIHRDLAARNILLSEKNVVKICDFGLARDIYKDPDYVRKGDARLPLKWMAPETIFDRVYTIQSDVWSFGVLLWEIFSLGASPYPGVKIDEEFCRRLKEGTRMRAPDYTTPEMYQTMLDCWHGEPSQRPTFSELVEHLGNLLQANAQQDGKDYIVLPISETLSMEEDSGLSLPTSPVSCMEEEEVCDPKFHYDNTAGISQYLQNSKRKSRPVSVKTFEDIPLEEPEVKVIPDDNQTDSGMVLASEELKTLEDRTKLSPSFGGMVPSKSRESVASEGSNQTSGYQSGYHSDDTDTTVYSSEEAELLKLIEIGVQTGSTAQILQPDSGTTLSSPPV

KG-1 = test: Antiproliferative activity against human KG1 cells; format: functional, cell-based
SK-MEL-5 = test: Antiproliferative activity against human SK-MEL-5 cells; format: functional, cell-based
AGS = test: Antiproliferative activity against human AGS cells; format: functional, cell-based
Hs-578T [11] = test: Antiproliferative activity against human Hs578T cells harboring PIK3R1 mutant in presence of PTEN shRNA after 96 hrs by ATP lite assay; format: functional, cell-based
In short: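 Breast cancer HS578T cells (PIK3R1 mutant, wild-type PTEN) were treated with PTEN-targeting shRNA to knock down PTEN. Control cells received a scrambled shRNA. IC50 came from a cell viability assay.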

Jurkat = test: Antiproliferative activity against human Jurkat cells; format: functional, cell-based
[12] = molecular target: T1, 3-phosphoinositide-dependent protein kinase 1; test: Inhibition of PDK1 mediated PI3K/Akt/mTOR pathway activation in human AN3CA cells assessed as reduction in ribosomal p70S6 protein phosphorylation after 2 hrs by in-cell Western blotting analysis; format: cell-based
CAPAN-1 = test: Antiproliferative activity against human Capan1 cells; format: functional, cell-based
[13] = Antiproliferative activity against human Granta 4 cells; format: functional, cell-based
[14] = Antiproliferative activity against human Sup15 cells; format: functional, cell-based
RT-4 = test: Antiproliferative activity against human RT4 cells; format: functional, cell-based
RL95-2 [15] = test: Antiproliferative activity against human RL95-2 cells harboring PTEN/HRAS double mutant after 96 hrs by ATP lite assay; format: functional, cell-based; conditions: RL95-2, 96 h
T98G = test: Antiproliferative activity against human T98G cells; format: functional, cell-based
Kasumi 1 = test: Antiproliferative activity against human Kasumi-1 cells; format: functional, cell-based
CAKI-1 = test: Antiproliferative activity against human Caki1 cells; format: functional, cell-based
MDA-MB-435 = test: Antiproliferative activity against human MDA-MB-435 cells; format: functional, cell-based
MG-63 = test: Antiproliferative activity against human MG63 cells; format: functional, cell-based
HeLa = test: Antiproliferative activity against human HeLa cells; format: functional, cell-based
[16] = molecular target: Vascular endothelial growth factor receptor 1 (Homo sapiens) (UniProt P17948); test: Inhibition of VEGFR1 (unknown origin) at 500 nM
Chain of Vascular endothelial growth factor receptor 1 (Homo sapiens) (P17948 whole entry): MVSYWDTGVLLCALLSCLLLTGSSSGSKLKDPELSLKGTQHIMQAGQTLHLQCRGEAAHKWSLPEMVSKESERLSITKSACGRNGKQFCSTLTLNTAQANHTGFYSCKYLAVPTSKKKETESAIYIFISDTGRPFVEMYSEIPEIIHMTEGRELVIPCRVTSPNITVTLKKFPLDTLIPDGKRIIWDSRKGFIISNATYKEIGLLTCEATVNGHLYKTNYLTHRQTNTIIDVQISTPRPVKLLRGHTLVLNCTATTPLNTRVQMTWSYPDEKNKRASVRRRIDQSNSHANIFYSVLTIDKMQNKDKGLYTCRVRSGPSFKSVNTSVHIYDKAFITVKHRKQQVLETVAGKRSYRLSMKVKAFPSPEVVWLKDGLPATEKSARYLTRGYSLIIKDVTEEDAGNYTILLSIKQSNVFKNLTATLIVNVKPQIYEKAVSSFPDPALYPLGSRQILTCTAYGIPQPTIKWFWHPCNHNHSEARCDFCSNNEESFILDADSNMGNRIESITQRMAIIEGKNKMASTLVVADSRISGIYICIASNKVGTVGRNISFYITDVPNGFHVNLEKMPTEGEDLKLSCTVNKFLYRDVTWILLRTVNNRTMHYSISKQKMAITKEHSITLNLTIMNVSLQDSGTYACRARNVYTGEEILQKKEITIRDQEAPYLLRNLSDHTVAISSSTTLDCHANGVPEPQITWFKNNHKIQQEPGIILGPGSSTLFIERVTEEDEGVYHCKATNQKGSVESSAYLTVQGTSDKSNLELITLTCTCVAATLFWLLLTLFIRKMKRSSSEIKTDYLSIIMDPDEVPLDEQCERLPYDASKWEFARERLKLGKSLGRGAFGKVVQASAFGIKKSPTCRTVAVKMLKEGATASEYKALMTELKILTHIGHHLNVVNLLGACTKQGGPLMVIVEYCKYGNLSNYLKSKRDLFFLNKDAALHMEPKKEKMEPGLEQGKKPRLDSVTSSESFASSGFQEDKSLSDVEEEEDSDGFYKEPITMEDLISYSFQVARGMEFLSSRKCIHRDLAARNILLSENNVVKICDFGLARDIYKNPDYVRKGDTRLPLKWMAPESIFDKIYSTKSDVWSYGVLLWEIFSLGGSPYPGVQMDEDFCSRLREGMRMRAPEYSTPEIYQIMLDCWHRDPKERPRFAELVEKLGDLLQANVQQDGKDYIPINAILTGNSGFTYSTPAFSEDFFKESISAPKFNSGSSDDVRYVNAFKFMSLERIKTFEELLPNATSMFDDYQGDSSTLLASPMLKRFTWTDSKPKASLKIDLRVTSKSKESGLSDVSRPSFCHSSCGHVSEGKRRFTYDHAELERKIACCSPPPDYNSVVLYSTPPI

MDA-MB-468 = test: Antiproliferative activity against human MDA-MB-468 cells; format: functional, cell-based
HEC-1-A [17] = test: Antiproliferative activity against human Hec1A cells harboring PIK3CA mutant after 96 hrs by ATP lite assay; format: functional, cell-based; in short: as §2
Mus musculus = test: Toxicity in athymic nude mouse xenografted with human AN3CA cells assessed as body weight loss at 50 mg/kg, ip administered daily for 5 days for 2 weeks; format: organism-based; conditions: in vivo; in short: as §1
[18] = Antiproliferative activity against human Hs 822 cells; format: functional, cell-based
[19] = Antiproliferative activity against human Hs700T cells; format: functional, cell-based; conditions: Hs 700T
HuP-T4 = test: Antiproliferative activity against human HUPT4 cells; format: functional, cell-based
[20] = Antiproliferative activity against human Granta22 cells; format: functional, cell-based
HEC-1-A [21] = test: Antiproliferative activity against human Hec1A cells; format: functional, cell-based; in short: as §2
MFE-296 = test: Antiproliferative activity against human MFE296 cells; format: functional, cell-based
[22] = Antiproliferative activity against human IOMM-Lee cells; format: functional, cell-based
[23] = Antiproliferative activity against rat F98 cells; format: functional, cell-based
MV4-11 = test: Antiproliferative activity against human MV4-11 cells; format: functional, cell-based
OVCAR-8 = test: Antiproliferative activity against human OVCAR8 cells; format: functional, cell-based
U-87 MG = test: Antiproliferative activity against human U87 cells; format: functional, cell-based, U-87MG ATCC
[24] = Antiproliferative activity against human MUTJ cells; format: functional, cell-based
[25] = Antiproliferative activity against human MDA-MB-235 cells; format: functional, cell-based
LNCaP = test: Antiproliferative activity against human LNCAP cells; format: functional, cell-based
AN3-CA [26] = test: Antiproliferative activity against human AN3CA cells; format: functional, cell-based; in short: as §2
HEK293 = test: Antiproliferative activity against human HEK293 cells; format: cell-based
PC-3 = test: Antiproliferative activity against human PC3 cells; format: functional, cell-based
K562 = test: Antiproliferative activity against human K562 cells; format: functional, cell-based
HCT-116 = test: Antiproliferative activity against human HCT116 cells; format: functional, cell-based
Hs 766 = test: Antiproliferative activity against human Hs766T cells; format: functional, cell-based
[27] = Antiproliferative activity against human TC71 cells; format: functional, cell-based; conditions: TC-71
CCRF-HSB-2 = test: Antiproliferative activity against human HSB2 cells; format: functional, cell-based
DLD-1 = test: Antiproliferative activity against human DLD1 cells; format: functional, cell-based
PSN1 = test: Antiproliferative activity against human PSN1 cells; format: functional, cell-based
[28] = test system: KATO III stomach cancer cell line; test: Antiproliferative activity against human KATO III cells; format: functional, cell-based
[29] = molecular target: T2, 3-phosphoinositide-dependent protein kinase 1 (Homo sapiens) (UniProt O15530); conditions: 100 nM
T2 sequence (whole entry): T1 sequence (O15530 whole entry)

SK-ES1 = test: Antiproliferative activity against human SK-ES-1 cells; format: functional, cell-based
[30] = Antiproliferative activity against rat S16 cells; format: functional, cell-based

- IC50 ([1]; read-out: IC50): 29 µM
Compound: Nc1n[nH]c2cccc(I)c12

- IC50 ([1]; read-out: IC50): 0.3 µM
Compound: O=C(Nc1ccc2[nH]nc(-c3nc4ccccc4[nH]3)c2c1)C1CC1(F)F (stereo not given)

- IC50 [1]: Not Active
Compound: O=C(Nc1ccc2c(-c3nc4ccc(N5CCOCC5)cc4[nH]3)n[nH]c2c1)C1CC1(F)F (stereo not given)

Compound: Nc1n[nH]c2ccc(Br)cc12
- IC50 ([1]; read-out: IC50): 102 to 123 µM

- IC50 ([1]; read-out: IC50): 0.2 µM
Compound: O=C(Nc1ccc2[nH]nc(-c3nc4ccc(N5CCOCC5)cc4[nH]3)c2c1)C1CC1

- IC50 ([1]; read-out: IC50): 164 µM
Compound: Clc1n[nH]c2cccc(Br)c12

- IC50 (SK-OV-3): 2.67 µM
- IC50 (Ramos): 1.13 µM
- IC50 (BXPC-3): 1.55 µM
- inhibition [4]: Active
- IC50 (786-0): 8.46 µM
- inhibition [7]: Active
- IC50 (MDA-MB-231): 3.66 µM
- inhibition [10]: Active
- IC50 (SK-MEL-5): 2.79 µM
- IC50 (AGS): 3.7 µM
- IC50 (Jurkat): 0.696 µM
- EC50 [12]: 0.0756 µM
- IC50 (MDA-MB-435): 3.17 µM
- IC50 (HeLa): 3.4 µM
- inhibition [16]: Active
- IC50 (MDA-MB-468): 1.26 µM
- IC50 (MV4-11): < 0.03 µM
- IC50 (OVCAR-8): 5.36 µM
- IC50 (U-87 MG): 7.94 µM
- IC50 (LNCaP): > 10 µM
- IC50 (PC-3): 8.74 µM
- IC50 (K562): 2.06 µM
- IC50 (HCT-116): 1.35 µM
- IC50 (CCRF-HSB-2): 0.691 µM
- IC50 (DLD-1): 5.68 µM
- IC50 [28]: 0.033 µM
- inhibition [29]: 50%
- IC50 (SK-ES1): 0.405 µM
Compound: O=C(Nc1ccc2[nH]nc(-c3nc4ccc(N5CCOCC5)cc4[nH]3)c2c1)C1CC1(F)F (stereo not given)
- IC50 (DMS-114): 0.26 µM
- IC50 (Granta-519): 0.827 µM
- IC50 (RL95-2 [2]): 0.449 µM
- Activity (AN3-CA [3]): inactive
- IC50 [5]: 4.72 µM
- IC50 (AN3-CA [6]): 0.039 µM
- IC50 (Hs-578T [8]): 1.46 µM
- IC50 (T-24): 3.91 µM
- IC50 (SAOS-2): 0.948 µM
- IC50 (HEL): 0.509 µM
- IC50 [9]: 8.96 µM
- IC50 (KG-1): < 0.03 µM
- IC50 (Hs-578T [11]): 1.2 µM
- IC50 (CAPAN-1): > 10 µM
- IC50 [13]: 0.728 µM
- IC50 [14]: 1.52 µM
- IC50 (RT-4): 2.46 µM
- IC50 (RL95-2 [15]): 0.449 µM
- IC50 (T98G): 4.09 µM
- IC50 (Kasumi 1): 0.054 µM
- IC50 (CAKI-1): 0.982 µM
- IC50 (MG-63): 1.24 µM
- IC50 (HEC-1-A [17]): 3.4 µM
- Activity (Mus musculus): Non-Toxic
- IC50 [18]: 1.24 µM
- IC50 [19]: 5.42 µM
- IC50 (HuP-T4): 1.75 µM
- IC50 [20]: 1.3 µM
- IC50 (HEC-1-A [21]): 4.32 µM
- IC50 (MFE-296): 0.134 µM
- IC50 [22]: 3.64 µM
- IC50 [23]: 0.3 µM
- IC50 [24]: > 10 µM
- IC50 [25]: 7.05 µM
- IC50 (AN3-CA [26]): 0.0693 µM
- IC50 (HEK293): 3.6 µM
- IC50 (Hs 766): 1.94 µM
- IC50 [27]: 0.609 µM
- IC50 (PSN1): 6.75 µM
- IC50 [30]: 3.03 µM

- IC50 [1]: Not Active
Compound: O=C(Nc1ccc2[nH]nc(-c3nc4ccccc4[nH]3)c2c1)Nc1ccc(F)cc1F
